Data set [1] in a line: Transmission electron microscopy. Format: physicochemical. Conditions: TEM, PBS; for morphology after self-assembly: pH = 7.4, above CMC, samples prepared at 25°C, uranyl acetate stain. The method in brief:
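Samples were prepared in PBS at 25°C and applied to carbon-coated copper grids. Excess liquid was blotted with filter paper, and samples were negatively stained with uranyl acetate. Grids were dried overnight in a desiccator and imaged at 200 kV.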

Data set [2] concerns C-LytA (C-terminal moiety of the pneumococcal cell-wall amidase LytA). Description: Isothermal titration calorimetry. Conditions: ITC; in words, as compared to Fmoc-K' itself. Format: binding, Streptococcus pneumoniae. Summed up: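 Recombinant C-LytA was expressed in E. coli BL21(DE3), induced with 0.3 mM IPTG at 16°C for 16–18 h, purified on Q Sepharose, eluted with 2% choline, and dialysed into PBS to remove choline. It was a dimer by gel filtration and ultracentrifugation. ITC was run in PBS at 16°C with ligand at pH 7.4, both solutions degassed by centrifugation. Ligand was titrated into the protein cell (0.4 μL, then 19 × 2 μL injections, 120 s apart, stirred at 1000 rpm). Ka came from a one- or two-site binding fit.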
(ITC needs no label: the signal is the heat of the interaction.)

The mark [3] stands for this setting: pH = 7.4, 1.25 mmol/L, 1.08 wt% (Figure 2 legend).

Non-standard residues stand in square brackets, D forms with d. Nap = naphthalene (naphthaline) capping group; Lys(Me3) = C[N+](C)(C)CCCC[C@H](N)C(=O)O; Ada = adamantane cap

For the substance “AdaGFFYKKK'-NH2 (Ada-GFFYKK[Lys(Me3)]-NH2) [Compound 1]”, the “average diameter of nanoparticles” value in data set [1] (pH = 7.4, 1.09 wt%) was “around 153 nm”. Further, the morphology after self-assembly result in data set [1] is “nanoparticle morphology”. Besides, the “association constant (Ka) with C-LytA compared to Fmoc-K'” value in data set [2] is listed as “far higher association constant”.
As for “NapGFFYKKK'-NH2 (Nap-GFFYKK[Lys(Me3)]-NH2) [Compound 2]”, the morphology after self-assembly result in data set [1] is given as “uniform nanofibers”. In data set [1] (setting [3]), the length of nanofibers entry is “several microns” and the width of nanofibers result is given as “around 75 nm”. Further, the “association constant (Ka) with C-LytA compared to Fmoc-K'” value in data set [2] was “far higher association constant”.
